The record followed here is ChEMBL document CHEMBL1152689, “Synthesis, tautomerism, and antimicrobial, anti-HCV, anti-SSPE, antioxidant, and antitumor activities of arylazobenzosuberones” (Bioorg Med Chem, 2009).

In brackets after ≈: the same amount, converted by molar mass. Activity calls are given as the source filed them. No cut-off for these calls is given here.

One may read the IC50 as the point on the concentration scale where inhibition reaches its midpoint.

The subject of the first assay is Hepatitis C virus. Description: Antiviral activity against HCV by cell based replicon assay. It is filed as functional, Hepacivirus hominis. The method, boiled down: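 HCV replicon cells plated at 1×10^4 per well. Next day incubated at 37 °C with serially diluted compound in DMEM with 2% FBS and 0.5% DMSO. HCV RNA copy number measured by quantitative RT-PCR on total cellular RNA. Each point is the average of five replicates. Cytotoxicity measured by MTS in parallel.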
In turn, `COc1ccc(N/N=C2\CCCc3ccccc3C2=O)cc1` displayed an MIC of 1.01 µg/mL (≈ 3.43 µM).
On the same count and under the same terms, for `O=C1/C(=N/Nc2ccccc2)CCCc2ccccc21` the value was 1.07 µg/mL (≈ 4.05 µM).

The next assay relates to Measles morbillivirus. Description: Antiviral activity against Measles virus infected in intracranially dosed hamster assessed as inhibition of subacute sclerosing panencephalitis. The format is functional. The method, boiled down: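 Hamsters under ether anesthesia injected intracranially, into the subarachnoid space at 2 mm depth, at 5, 10 and 20 mg/kg/day for 10 days. Four animals per group sacrificed on days 1–20. Brains homogenized in PBS and centrifuged, supernatant deproteinized with ethanol, then MIC in brain tissue determined by HPLC and bioassay.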
Consider `COc1ccc(N/N=C2\CCCc3ccccc3C2=O)cc1`, for which the MIC came out at 6.01 µg/mL (≈ 20.4 µM).
On the same count and under the same terms, for `O=C1/C(=N/Nc2ccccc2)CCCc2ccccc21` the value was 6.12 µg/mL (≈ 23.2 µM).

The next assay has as its system Radical scavenging activity. Description: Antioxidant activity assessed as DPPH free radical scavenging activity by measuring reduction in DPPH absorbance by ELISA relative to untreated control. More on the design: concentration or dose not given beside the values. It is filed as functional. The method, boiled down:
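Test compounds dissolved in DMSO, ascorbic acid standard in water, both serially diluted. 10 µl sample added to 90 µl of 100 µM DPPH in methanol and kept in the dark at 37 °C for 30 min. Absorbance read at 515 nm. Blank is DMSO plus DPPH. % reduction = (A_B − A_A)/A_B × 100. Run in triplicate.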
Take `O=C1O[C@H]([C@@H](O)CO)C(O)=C1O`: the Activity was found to be 79%.
On the same count and under the same terms, the result for `COc1ccc(N/N=C2\CCCc3ccccc3C2=O)cc1` reads 83.9%.

Tested on in the next assay: not listed separately
The experiment in a line: Antioxidant activity assessed as inhibition of peroxynitrite-mediated 3-nitrotyrosine formation by HPLC. It is filed as functional. The method, boiled down:
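Tyrosine and peroxynitrite, each 100 µM, reacted with compound at 0–300 µM in 100 mM phosphate buffer pH 7.4 at 37 °C for 15 min. Peroxynitrite made from acidified H2O2 plus KNO2, quenched with NaOH, and kept on ice no longer than 30 min before use.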
As to `Cc1c(C)c2c(c(C)c1O)CCC(C)(C(=O)O)O2` (stereo not given) [TROLOX], the IC50 was found to be 58.4 µM.
For `COc1ccc(N/N=C2\CCCc3ccccc3C2=O)cc1`, the IC50 was 54.2 µM.
For the compound `O=C1/C(=N/Nc2ccccc2)CCCc2ccccc21`, the IC50 amounted to 56 µM.

Another assay concerns MC-38. The experiment in a line: Antitumor activity against mouse Colon 38 cells implanted in iv dosed C57BL/6 mouse administered as single dose. The format is functional, organism-based. The method, boiled down:
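Female C57BL/6 mice, 6 weeks old, given about 30 mg Colon 38 tumor tissue s.c. in the flank. Randomized into groups of n = 5 when tumors reached about 300 mm3 (day 1). Compound in 5% glucose given as a single iv tail-vein dose on day 1; controls received 5% glucose. Tumor volume = (length × width²)/2 and body weight tracked.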
Turning to `COc1ccc(N/N=C2\CCCc3ccccc3C2=O)cc1`, the outcome was Active.
Still for that read-out and setting: for `O=C1/C(=N/Nc2ccccc2)CCCc2ccccc21` the value was “Active”.

The target in the next assay is DNA topoisomerase 2-alpha (Mus musculus) (UniProt Q01320). The experiment in a line: Inhibition of topoisomerase 2 from mouse P388 cells assessed as relaxation of pBR322 DNA by agarose gel electrophoresis relative to etoposide. It is filed as cell-based. The method, boiled down: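 Topoisomerase II purified from P388 cells. One unit relaxes 0.125 µg supercoiled pBR322 DNA, incubated with or without inhibitor at 30 °C for 1 h in 50 mM Tris-HCl pH 8.0, 100 mM KCl, 10 mM MgCl2, 0.5 mM DTT, 1 mM ATP and 30 µg/ml BSA. Products run on 0.7% agarose in TBE, stained with ethidium bromide and imaged under UV.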
Sequence of DNA topoisomerase 2-alpha (Mus musculus) (Q01320 whole entry): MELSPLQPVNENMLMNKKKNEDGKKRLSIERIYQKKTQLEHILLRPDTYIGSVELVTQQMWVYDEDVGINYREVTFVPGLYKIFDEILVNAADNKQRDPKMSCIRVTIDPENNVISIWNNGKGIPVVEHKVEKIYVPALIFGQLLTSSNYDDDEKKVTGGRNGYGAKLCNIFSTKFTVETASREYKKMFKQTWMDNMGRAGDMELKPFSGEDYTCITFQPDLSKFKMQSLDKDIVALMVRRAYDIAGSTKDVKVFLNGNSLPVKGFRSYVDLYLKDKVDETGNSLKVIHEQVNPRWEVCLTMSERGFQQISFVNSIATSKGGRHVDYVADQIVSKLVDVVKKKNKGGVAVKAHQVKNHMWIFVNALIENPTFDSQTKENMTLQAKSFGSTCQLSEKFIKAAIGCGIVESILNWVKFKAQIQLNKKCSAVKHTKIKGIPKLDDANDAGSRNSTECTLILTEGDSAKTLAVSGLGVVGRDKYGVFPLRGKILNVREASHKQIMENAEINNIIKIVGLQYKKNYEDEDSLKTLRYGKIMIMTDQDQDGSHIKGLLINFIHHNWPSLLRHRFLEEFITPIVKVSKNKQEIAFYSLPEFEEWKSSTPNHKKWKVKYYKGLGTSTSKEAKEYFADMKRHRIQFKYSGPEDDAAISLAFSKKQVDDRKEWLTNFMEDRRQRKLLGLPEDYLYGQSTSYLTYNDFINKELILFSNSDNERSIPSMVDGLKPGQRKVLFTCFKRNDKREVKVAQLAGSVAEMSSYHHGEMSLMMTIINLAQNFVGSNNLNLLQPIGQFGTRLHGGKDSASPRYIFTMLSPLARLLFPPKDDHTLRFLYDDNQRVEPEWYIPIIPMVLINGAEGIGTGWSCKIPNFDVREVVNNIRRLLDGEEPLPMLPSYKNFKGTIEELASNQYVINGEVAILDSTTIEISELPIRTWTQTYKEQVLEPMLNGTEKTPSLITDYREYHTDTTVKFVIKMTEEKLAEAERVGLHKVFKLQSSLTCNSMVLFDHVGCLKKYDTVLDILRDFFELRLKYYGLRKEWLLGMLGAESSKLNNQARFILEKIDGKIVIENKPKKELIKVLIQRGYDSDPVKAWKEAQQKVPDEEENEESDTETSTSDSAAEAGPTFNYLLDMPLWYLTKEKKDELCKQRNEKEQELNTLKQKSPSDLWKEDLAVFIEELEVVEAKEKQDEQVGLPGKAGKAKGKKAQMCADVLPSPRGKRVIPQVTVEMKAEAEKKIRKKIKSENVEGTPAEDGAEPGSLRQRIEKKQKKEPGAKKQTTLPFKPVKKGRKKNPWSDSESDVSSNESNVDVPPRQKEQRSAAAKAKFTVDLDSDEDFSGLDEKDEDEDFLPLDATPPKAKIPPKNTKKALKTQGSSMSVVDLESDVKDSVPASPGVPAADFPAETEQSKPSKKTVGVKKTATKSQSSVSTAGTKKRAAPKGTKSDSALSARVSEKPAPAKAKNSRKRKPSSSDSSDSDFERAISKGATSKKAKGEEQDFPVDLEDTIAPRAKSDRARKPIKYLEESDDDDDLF
`COc1ccc(N/N=C2\CCCc3ccccc3C2=O)cc1`: the Ratio came out at 4.9.
On the same count and under the same terms, for `O=C1/C(=N/Nc2ccccc2)CCCc2ccccc21` the value was 4.4.

The next assay addresses T1, DNA topoisomerase 1 (Homo sapiens) (UniProt P11387).
T1 sequence (whole entry): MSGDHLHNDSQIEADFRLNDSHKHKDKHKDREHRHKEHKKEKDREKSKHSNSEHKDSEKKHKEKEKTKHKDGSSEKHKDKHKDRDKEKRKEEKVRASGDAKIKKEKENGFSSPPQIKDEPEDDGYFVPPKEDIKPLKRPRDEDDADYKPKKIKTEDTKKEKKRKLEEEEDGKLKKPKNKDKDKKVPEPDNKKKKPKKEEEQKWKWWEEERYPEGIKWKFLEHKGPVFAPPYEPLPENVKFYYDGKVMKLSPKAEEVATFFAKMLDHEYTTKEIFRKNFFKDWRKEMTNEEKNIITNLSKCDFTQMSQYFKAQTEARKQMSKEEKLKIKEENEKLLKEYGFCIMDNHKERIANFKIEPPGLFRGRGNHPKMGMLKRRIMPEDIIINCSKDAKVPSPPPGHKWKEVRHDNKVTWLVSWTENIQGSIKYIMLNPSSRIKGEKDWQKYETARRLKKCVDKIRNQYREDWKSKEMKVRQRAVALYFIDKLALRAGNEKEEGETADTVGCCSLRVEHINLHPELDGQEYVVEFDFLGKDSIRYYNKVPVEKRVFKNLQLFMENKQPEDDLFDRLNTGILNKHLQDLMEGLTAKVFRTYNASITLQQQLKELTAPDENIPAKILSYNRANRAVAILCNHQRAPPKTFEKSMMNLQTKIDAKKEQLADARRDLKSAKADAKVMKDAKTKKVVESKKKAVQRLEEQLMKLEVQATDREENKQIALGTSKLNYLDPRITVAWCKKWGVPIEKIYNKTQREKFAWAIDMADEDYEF
The experiment in a line: Inhibition of topoisomerase 1 relative to etoposide.
For the compound `COc1ccc(N/N=C2\CCCc3ccccc3C2=O)cc1`, the Ratio turned out to be 4.8.
On to `O=C1/C(=N/Nc2ccccc2)CCCc2ccccc21`, for which the Ratio was 4.3.
